This note sets out measurements from ChEMBL document CHEMBL1148420, “Identification and synthesis of [1,2,4]triazolo[3,4-a]phthalazine derivatives as high-affinity ligands to the alpha 2 delta-1 subunit of voltage gated calcium channel” (Bioorg Med Chem Lett, 2004).

SMILES strings stand for the structures.

T1 sequence (P54289 25-956 limits assumed): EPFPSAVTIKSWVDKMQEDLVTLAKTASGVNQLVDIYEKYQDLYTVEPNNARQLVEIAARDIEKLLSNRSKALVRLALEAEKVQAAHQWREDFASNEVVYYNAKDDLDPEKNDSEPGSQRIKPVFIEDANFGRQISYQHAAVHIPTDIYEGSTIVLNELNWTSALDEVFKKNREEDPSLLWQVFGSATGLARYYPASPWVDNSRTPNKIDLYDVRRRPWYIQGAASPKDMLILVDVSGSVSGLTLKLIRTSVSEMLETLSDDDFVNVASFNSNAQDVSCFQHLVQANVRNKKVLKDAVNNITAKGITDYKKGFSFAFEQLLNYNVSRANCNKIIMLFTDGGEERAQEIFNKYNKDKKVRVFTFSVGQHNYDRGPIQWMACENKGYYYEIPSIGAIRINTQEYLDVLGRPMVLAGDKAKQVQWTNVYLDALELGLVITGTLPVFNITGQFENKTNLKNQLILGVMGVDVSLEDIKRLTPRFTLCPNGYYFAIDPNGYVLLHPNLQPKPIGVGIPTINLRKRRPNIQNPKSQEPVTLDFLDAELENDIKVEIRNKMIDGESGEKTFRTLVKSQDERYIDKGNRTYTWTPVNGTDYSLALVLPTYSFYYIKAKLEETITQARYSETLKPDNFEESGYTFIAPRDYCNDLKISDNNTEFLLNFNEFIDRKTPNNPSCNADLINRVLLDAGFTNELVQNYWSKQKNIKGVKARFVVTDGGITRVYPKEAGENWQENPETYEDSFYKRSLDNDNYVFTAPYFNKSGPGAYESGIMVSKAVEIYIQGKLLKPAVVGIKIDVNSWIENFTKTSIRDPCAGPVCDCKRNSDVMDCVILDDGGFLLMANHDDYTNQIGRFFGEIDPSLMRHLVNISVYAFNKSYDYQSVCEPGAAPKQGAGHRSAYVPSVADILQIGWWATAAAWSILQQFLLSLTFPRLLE
T1 sequence (P54289 957-1103 limits assumed): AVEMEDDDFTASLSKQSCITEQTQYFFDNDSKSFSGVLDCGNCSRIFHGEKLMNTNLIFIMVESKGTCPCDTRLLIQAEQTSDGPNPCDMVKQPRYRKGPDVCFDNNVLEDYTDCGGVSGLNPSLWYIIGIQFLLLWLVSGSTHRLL

One test has as its target T1, Voltage-dependent calcium channel subunit alpha-2/delta-1 (Homo sapiens, UniProt P54289). Briefly: Binding affinity against alpha-2 delta-1 subunit of voltage gated subunit of Ca+2 channel in human. A digest of the protocol:
(§1)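 [3H]gabapentin displacement binding on A710 membranes (HEK 293 cells stably transfected with human α1B, β3a and α2δ-1b subunits), following a literature method.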
As a reminder, the IC50 is the midpoint of a concentration-inhibition curve. Turning to `c1ccc(CCNCc2cccc(COc3nn4c(-c5ccccc5)nnc4c4ccccc34)n2)cc1`, the IC50 came to 195 nM.

In the case of `COc1cccc(CCNCc2cccc(COc3nn4c(C(F)(F)F)nnc4c4ccccc34)n2)c1`, the IC50 amounted to 116 nM.

Turning to `COc1ccc(CCNCc2cccc(COc3nn4c(C(F)(F)F)nnc4c4ccccc34)n2)cc1`, the IC50 came to 829 nM.

For `CCc1nnc2c3ccccc3c(OCc3cccc(CNCCc4ccccc4)n3)nn12`, the IC50 came to 241 nM.

Turning to `CSc1nnc2c3ccccc3c(OCc3cccc(CNCCc4ccccc4)n3)nn12`, the IC50 is 194 nM.

Take `c1ccc(CCNCc2cccc(COc3nn4cnnc4c4ccccc34)n2)cc1`: the IC50 was determined as 230 nM.

On to `Fc1ccccc1CCNCc1cccc(COc2nn3c(C(F)(F)F)nnc3c3ccccc23)n1`, for which the IC50 came out at 291 nM.

As for `c1ccc(CCNCc2cccc(COc3nn4c(C5CCCCC5)nnc4c4ccccc34)n2)cc1`, the IC50 was found to be 145 nM.

Turning to `Cc1cc(-c2nnc3c4ccccc4c(OCc4cccc(CNCCc5ccccc5)n4)nn23)no1`, the IC50 was 220 nM.

Regarding `Cc1nnc2c3ccccc3c(OCc3cccc(CNCCc4ccccc4)n3)nn12`, the IC50 amounted to 145 nM.

On to `COCc1nnc2c3ccccc3c(OCc3cccc(CNCCc4ccccc4)n3)nn12`, for which the IC50 is 131 nM.

`CC(C)c1nnc2c3ccccc3c(OCc3cccc(CNCCc4ccccc4)n3)nn12`: the IC50 worked out at 342 nM.

`c1ccc(CCNCc2cccc(COc3nn4c(C5CC5)nnc4c4ccccc34)n2)cc1`: the IC50 worked out at 272 nM.

For the compound `FC(F)(F)c1nnc2c3ccccc3c(OCc3cccc(CNCCc4ccccc4)n3)nn12`, the IC50 stood at 72 nM.

Another test addresses T1, Voltage-dependent calcium channel subunit alpha-2/delta-1. The test can be described thus: Binding affinity against alpha2 delta-1 subunit of voltage-gated calcium channel in human. A digest of the protocol: as §1
For `[3H]c1cccc(CCN[C@@H](C)c2cccc(COc3nn4c(C(F)(F)F)nnc4c4ccccc34)n2)c1`, the IC50 came out at 30 nM.

Turning to `C[C@H](NCCc1cccc(Br)c1)c1cccc(COc2nn3c(C(F)(F)F)nnc3c3ccccc23)n1`, the IC50 was found to be 28 nM.

Take `CN(CCc1ccccc1)Cc1cccc(COc2nn3c(C(F)(F)F)nnc3c3ccccc23)n1`: the IC50 amounted to 10000 nM.

With `Fc1ccc(CCNCc2cccc(COc3nn4c(C(F)(F)F)nnc4c4ccccc34)n2)cc1`, the IC50 was determined as 630 nM.

On to `C[C@H](NCCc1ccccc1)c1cccc(COc2nn3c(C(F)(F)F)nnc3c3ccccc23)n1`, for which the IC50 stood at 30 nM.

Regarding `CC(C)(Cc1ccccc1)NCc1cccc(COc2nn3c(C(F)(F)F)nnc3c3ccccc23)n1`, the IC50 was 10000 nM.

With `Cc1ccc(CCNCc2cccc(COc3nn4c(C(F)(F)F)nnc4c4ccccc34)n2)cc1`, the IC50 was determined as 260 nM.

As to `Fc1cccc(CCNCc2cccc(COc3nn4c(C(F)(F)F)nnc4c4ccccc34)n2)c1`, the IC50 came to 161 nM.

Consider `C[C@@H](Cc1ccccc1)NCc1cccc(COc2nn3c(C(F)(F)F)nnc3c3ccccc23)n1`, for which the IC50 was found to be 700 nM.

As to `Cc1ccccc1CCNCc1cccc(COc2nn3c(C(F)(F)F)nnc3c3ccccc23)n1`, the IC50 was found to be 448 nM.

Consider `C[C@@H](NCCc1ccccc1)c1cccc(COc2nn3c(C(F)(F)F)nnc3c3ccccc23)n1`, for which the IC50 came to 10000 nM.

For `Cc1cccc(CCNCc2cccc(COc3nn4c(C(F)(F)F)nnc4c4ccccc34)n2)c1`, the IC50 worked out at 15 nM.

Turning to `FC(F)(F)c1nnc2c3ccccc3c(OCc3cccc(CNC4C[C@H]4c4ccccc4)n3)nn12` (mixture of isomers), the IC50 worked out at 229 nM.

`CC(C)C(NCCc1ccccc1)c1cccc(COc2nn3c(C(F)(F)F)nnc3c3ccccc23)n1` (racemic): the IC50 was 174 nM.

In the case of `CC(Cc1ccccc1)NCc1cccc(COc2nn3c(C(F)(F)F)nnc3c3ccccc23)n1` (racemic), the IC50 was found to be 1370 nM.

Take `Cc1cccc(CCNC(C)c2cccc(COc3nn4c(C(F)(F)F)nnc4c4ccccc34)n2)c1` (racemic): the IC50 stood at 29 nM.

For `CC(NCCc1ccccc1)c1cccc(COc2nn3c(C(F)(F)F)nnc3c3ccccc23)n1` (racemic), the IC50 worked out at 36 nM.

In the case of `CC(CNCc1cccc(COc2nn3c(C(F)(F)F)nnc3c3ccccc23)n1)c1ccccc1` (racemic), the IC50 is 198 nM.

Turning to `CCC(NCCc1ccccc1)c1cccc(COc2nn3c(C(F)(F)F)nnc3c3ccccc23)n1` (racemic), the IC50 came out at 183 nM.
